According to ChEMBL document CHEMBL5252546, “Salutaxel, a Conjugate of Docetaxel and a Muramyl Dipeptide (MDP) Analogue, Acts as Multifunctional Prodrug That Inhibits Tumor Growth and Metastasis” (J Med Chem, 2018):
Active and inactive are the calls of the source. The calls are words filed in the database; no cut-off is given here.

Experiments:
[1] = tested on: 4T1; test: Antitumor activity against mouse 4T1 cells implanted in BALB/c mouse assessed as decrease in lung Ly-6G expression level at 5 to 20 mg/kg,iv administrated once per week for 4 weeks by immunohistochemistry analysis; assay type: functional, organism-based; conditions: dose 5-20 mg/kg
[2] = tested on: 4T1; test: Antitumor activity against mouse 4T1 cells implanted in BALB/c mouse assessed as decrease in lung injury at 5 to 20 mg/kg,iv administrated once per week for 4 weeks by H and E staining based assay; assay type: functional, organism-based; conditions: dose 5-20 mg/kg
[3] = tested on: 4T1; test: Antitumor activity against mouse 4T1 cells implanted in BALB/c mouse assessed as decrease in lung metastasis at 5 to 20 mg/kg,iv administrated once per week for 4 weeks by H and E staining based assay; assay type: functional, organism-based; conditions: dose 5-20 mg/kg
[4] = tested on: 4T1; test: Antitumor activity against mouse 4T1 cells implanted in BALB/c mouse assessed as decrease in lung TSP-1 expression level at 5 to 20 mg/kg,iv administrated once per week for 4 weeks by immunohistochemistry analysis; assay type: functional, organism-based; conditions: dose 5-20 mg/kg
[5] = Toxicity in BALB/c mouse xenografted with mouse 4T1 cells assessed as decrease in body weight at 4 mg/kg,iv administrated combination with compound 3 once per week for 4 weeks; assay type: organism-based; conditions: in vivo, 672 h
In short: (§1)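 4T1 mammary fat-pad model in BALB/c mice. Doxorubicin (4 mg/kg) was given alone or co-administered with the conjugate or its parent taxane, with iv saline vehicle. Readouts were body weight, tumour volume, tumour weight, lung metastatic nodules and lung metastasis score. Mean ± SEM, n = 10; ANOVA and Student's t test.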

[6] = tested on: 4T1; test: Antitumor activity against mouse 4T1 cells xenografted with BALB/c mouse assessed as decrease in lung metastasis at 4 mg/kg,iv administrated once per week for 4 weeks; assay type: functional, organism-based
[7] = tested on: 4T1; test: Antitumor activity against mouse 4T1 cells xenografted with BALB/c mouse assessed as decrease in tumor weight at 4 mg/kg,iv administrated once per week for 4 weeks; assay type: functional, organism-based
[8] = Toxicity in BALB/c mouse xenografted with mouse 4T1 cells assessed as decrease in body weight at 4 mg/kg,iv administrated once per week for 4 weeks; assay type: organism-based; conditions: in vivo, 672 h
[9] = Toxicity in BALB/c mouse xenografted with mouse 4T1 cells assessed as decrease in body weight at 4 mg/kg,iv administrated with docetaxel combination once per week for 4 weeks; assay type: organism-based; conditions: in vivo, 672 h; in short: as §1

SMILES	Activity [1]	Activity [2]	Activity [3]	Activity [4]	Activity [5]	Activity [6]	Activity [7]	Activity [8]	Activity [9]
CC(=O)O[C@@]12CO[C@@H]1C[C@H](O)[C@@]1(C)C(=O)[C@H](O)C3=C(C)[C@@H](OC(=O)[C@H](OC(=O)CCC(=O)NCCCC[C@H](NC(=O)CC[C@@H](NC(=O)[C@H](C)NC(=O)/C=C/c4ccc(F)cc4Cl)C(N)=O)C(N)=O)[C@@H](NC(=O)OC(C)(C)C)c4ccccc4)C[C@@](O)([C@@H](OC(=O)c4ccccc4)[C@H]21)C3(C)C	Active	Dose-Dependent Effect	Dose-Dependent Effect	Active					
COc1cccc2c1C(=O)c1c(O)c3c(c(O)c1C2=O)C[C@@](O)(C(=O)CO)C[C@@H]3O[C@H]1C[C@H](N)[C@H](O)[C@H](C)O1 [DOXORUBICIN]					Toxic	Active	Active	Toxic	Toxic
